Screens deposited in PubChem BioAssay by Broad Institute.
Most compounds without a hit are left out; they make up all but 0.7% or so of the library.
FN deposition inh: fibronectin deposition inhibition. inhibition, % at 12.6 µM. AH1F fibroblasts, Alexa488-fibronectin deposition fluorescence, overnight. 350,000 tested, 0.086% active;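 active means mean inhibition across replicates of 30% or more, regardless of how many single replicates reach that level; inconclusive means mean under 30% yet at least half of replicates reach 30%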;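 further: positive control wells lacked labelled fibronectin entirely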
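Assay system: AH1F fibroblast monolayer, labelled fibronectin deposition. Amount: 10000 cells per well. Also added: labelled fibronectin 24 nM. Compound: single-point pinned compound. Incubation: cell attachment 1 h, compound and FN exposure overnight. Detection: fluorescence after three HBSS washes, excitation 485 nm, emission 525 nm. Read-out: inhibition of fibronectin deposition signal.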
RAD52 inh: blocks human RAD52 DNA annealing. P43351. recombinant RAD52 DNA annealing, FRET fluorescence. inhibition, % at 18.7 µM. 360,000 tested, 0.46% active. AID 651710;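 active means every replicate showing at least 50% inhibition; inconclusive means mean inhibition at least 50% but not in every replicate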
CaV13 FRET inh: Disruptors of the CACNA1D IQ motif to Ca2+-dependent inactivation inhibitor domain association, primary screening, Förster resonance energy transfer in intact living …; HEK cells, CFP/YFP FRET ICDI-IQ, plate reader, 10 min; percent FRET-ratio fall versus neutral wells; inhibition, % at 12.3 µM; 340,000 tested, 0.098% active;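 active means mean replicate inhibition of at least 30% and at least 1% of replicates passing that level; inconclusive means only one of the two criteria is met; inactive means neither criterion is met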;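 further: 0% = median of the neutral control wells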
Glyco luc inh: blocks N-linked glycosylation in D54 reporter cells. D54 ERlucT glycosylation luciferase reporter, 24 h; percent of 100 nM tunicamycin response. reporter increase, % at 12.5 µM. 360,000 tested, 0.23% active. AID 588692;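 active means mean luciferase reporter signal, scaled so untreated is 0 and the glycosylation-blocking control 100, at or above a set limit in every replicate; inconclusive means mean reaches the limit but not every replicate does; inactive means mean below the limit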;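 further: luciferase carries N-glycosylation sites so blocking glycosylation raises the light; 0% = median of neutral control wells and 100% = median of 100 nM tunicamycin wells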
RAD54 branch: RAD54 (human) branch migration inhibition | Q92698 | RAD54 Holliday junction branch migration, FAM/BHQ fluorescence | inhibition, % at 10.4 µM | 360,000 tested, 0.14% active;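 active means mean normalized replicate activity at least 40 and at least half of replicates scoring 40 or more; inconclusive means only one of the two criteria met; inactive means mean below 40 and under half of replicates reaching 40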;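 further: 0% = median of neutral control wells and 100% = median of positive control wells; inhibitors cause a drop in the FAM fluorescence signal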
Target sequence (Q92698 whole entry, looked up): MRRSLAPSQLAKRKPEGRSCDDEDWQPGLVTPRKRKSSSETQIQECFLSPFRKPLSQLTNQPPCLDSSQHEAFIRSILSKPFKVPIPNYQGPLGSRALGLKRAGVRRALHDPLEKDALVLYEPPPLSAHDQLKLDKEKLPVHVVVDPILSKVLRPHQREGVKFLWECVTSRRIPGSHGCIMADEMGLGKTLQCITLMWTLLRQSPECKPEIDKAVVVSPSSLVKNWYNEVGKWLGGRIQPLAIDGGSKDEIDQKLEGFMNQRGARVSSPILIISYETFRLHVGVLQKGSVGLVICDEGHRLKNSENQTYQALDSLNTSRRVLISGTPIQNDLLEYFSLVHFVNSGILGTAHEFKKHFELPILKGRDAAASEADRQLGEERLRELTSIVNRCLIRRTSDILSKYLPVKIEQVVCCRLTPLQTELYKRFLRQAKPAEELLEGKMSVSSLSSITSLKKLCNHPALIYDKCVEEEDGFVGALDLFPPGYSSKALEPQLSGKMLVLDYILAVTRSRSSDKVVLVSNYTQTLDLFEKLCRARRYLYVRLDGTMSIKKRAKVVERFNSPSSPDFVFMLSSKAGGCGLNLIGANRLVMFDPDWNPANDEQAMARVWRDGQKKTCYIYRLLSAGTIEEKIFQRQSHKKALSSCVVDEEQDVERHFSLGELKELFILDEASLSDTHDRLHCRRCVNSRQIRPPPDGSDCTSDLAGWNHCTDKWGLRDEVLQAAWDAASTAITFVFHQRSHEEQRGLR
DNA binder FP: counter-screen for RAD52 inhibitors: DNA binding compounds. AC50, µM. shares compounds with RAD52 inh. 1,000 tested, 8% active. Salmon sperm DNA/acridine orange FP displacement;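 active means fitted half-maximal concentration for signal loss at or below twice the highest dose tested, in every separate run, actives reach about 64 µM in these data; inconclusive means runs disagree, or flat partial signal loss, or poor fit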
Numbers without * were called inactive.

`O=C(C[C@@H]1CC[C@@H](NC(=O)c2cccc(F)c2)[C@H](CO)O1)NCCN1CCCC1` gave FN deposition inh -7.1, RAD52 inh -2.9 and RAD54 branch -6.6.
C#CCOCCOCCOCCNc1nc(N2CCN(C(=O)[C@H]([C@@H](C)CC)n3cc([C@@H](N)CO)nn3)CC2)nc(N2CCN(C(=O)[C@H](CCCCN)n3cc([C@@H](N)C(C)CC)nn3)CC2)n1 (stereo partly drawn) was read as FN deposition inh 2.3, RAD52 inh 57.4*, CaV13 FRET inh -11.3, Glyco luc inh 0.0, RAD54 branch -11.9 and DNA binder FP inactive.
For C#CCOCCOCCOCCNc1nc(N2CCN(C(=O)[C@H](CCCCN)n3cc(CN)nn3)CC2)nc(N2CCN(C(=O)[C@H](CCCCN)n3cc([C@@H](N)[C@H](C)CC)nn3)CC2)n1 the results were FN deposition inh -14.8, RAD52 inh 72.1*, CaV13 FRET inh -4.3, Glyco luc inh 1.0, RAD54 branch 79.2* and DNA binder FP 37.2µM*.
COc1cc2c(cc1OC)-c1cc3ccc(OC)c(OC)c3c[n+]1CC2 was read as FN deposition inh 0.6, RAD52 inh 79.7*, CaV13 FRET inh -5.7, Glyco luc inh 1.7, RAD54 branch 59.9* and DNA binder FP inactive.
CC(C)c1ccc2c(c1)C(N1CCNCC1)Cc1ccc(F)cc1S2 (stereo not drawn) was read as FN deposition inh 9.5, RAD52 inh 1.9 and CaV13 FRET inh -21.7.
For COc1ccc(S(=O)(=O)Nc2cccc3c2O[C@H](CN(C)C(=O)NC2CCCCC2)[C@H](C)CN([C@H](C)CO)C3=O)cc1 the results were FN deposition inh 1.5, RAD52 inh -3.3 and RAD54 branch -12.1.
Screening C#CCOCCOCCOCCNc1nc(N2CCN(C(=O)[C@H](CCCN=C(N)N)n3cc(C(N)[C@@H](C)CC)nn3)CC2)nc(N2CCN(C(=O)[C@H](CCCCN)n3cc([C@@H](N)[C@H](C)CC)nn3)CC2)n1 (stereo partly drawn) returned FN deposition inh 2.7, RAD52 inh 62.9*, CaV13 FRET inh -5.3, Glyco luc inh -0.3, RAD54 branch 3.8 and DNA binder FP inactive.
`CN(C)C(=O)C[C@@H]1CC[C@@H]2[C@H](COC[C@@H](O)CN2C(=O)c2ccncc2)O1` gave FN deposition inh -9.1 and RAD54 branch 3.9.
CN1CCN(CCCNC(=O)c2cc3c(=O)n(C)c4ccccc4c3s2)CC1 was read as FN deposition inh 8.4, RAD52 inh 62.3*, CaV13 FRET inh -6.3, Glyco luc inh 23.5, RAD54 branch 63.5* and DNA binder FP inactive.
For COc1ccc(CN(C)C[C@@H]2Oc3ccc(NC(=O)Nc4ccc(OC)cc4)cc3CC(=O)N([C@@H](C)CO)C[C@@H]2C)cc1 the results were RAD52 inh -14.1 and RAD54 branch 33.2.
COc1ccc(/C=N/Nc2nc(-c3cccc(S(=O)(=O)N4CCCC4)c3)cs2)c(OC)c1 was read as FN deposition inh 2.0, RAD52 inh 96.0*, CaV13 FRET inh -4.6, Glyco luc inh -8.2 and DNA binder FP inactive.
Screening N#C[C@@H]1[C@H](c2ccccc2-c2cccc(F)c2)[C@H](CO)N1C(=O)NC1CCCC1 returned FN deposition inh 1.0 and RAD52 inh -12.4.
`NCCCCCc1cn(CC(=O)NCCCCCCCCCCC(=O)N2CCNCC2)nn1` gave FN deposition inh 4.5, RAD52 inh 55.3*, CaV13 FRET inh -5.0, Glyco luc inh 5.1, RAD54 branch -1.9 and DNA binder FP inactive.
`C=CC[C@H](O)c1ccc(O)c(F)c1` gave RAD52 inh -0.9 and RAD54 branch -1.9.
Screening O=C(/C=C/c1ccccc1Cl)c1cccnc1 returned CaV13 FRET inh -8.1, Glyco luc inh 11.5 and RAD54 branch -5.4.
Screening COc1ccc(C(N)=S)c(OC)c1 returned FN deposition inh -13.8, RAD52 inh 73.9*, CaV13 FRET inh -14.7, Glyco luc inh 2.0 and DNA binder FP inactive.
For NCC12CC3CC(C1)CC(c1ccc(Br)cc1)(C3)C2 the results were FN deposition inh -1.5, RAD52 inh 56.6*, CaV13 FRET inh -16.4, Glyco luc inh -3.3, RAD54 branch 8.7 and DNA binder FP inactive.
For C#CCOCCOCCOCCNc1nc(N2CCN(C(=O)[C@H](CCCCN)n3cc(CN)nn3)CC2)nc(N2CCN(C(=O)[C@H](CO)n3cc([C@@H](N)C(C)C)nn3)CC2)n1 the results were FN deposition inh -2.3, RAD52 inh 59.8*, CaV13 FRET inh -10.0, Glyco luc inh 2.3, RAD54 branch -39.4 and DNA binder FP inactive.
`C#CCOCCOCCOCCNc1nc(N2CCN(C(=O)[C@H]([C@@H](C)CC)n3cc(CCCCN)nn3)CC2)nc(N2CCN(C(=O)[C@H](CCCCN)n3cc(CCCC)nn3)CC2)n1` gave FN deposition inh -9.4, RAD52 inh 54.3*, CaV13 FRET inh -9.4, Glyco luc inh 0.7, RAD54 branch 0.4 and DNA binder FP inactive.
Screening COc1ccccc1S(=O)(=O)N1[C@@H]2CNC[C@H]1C2c1ccc(/C=C/c2ccccc2)cc1 (stereo partly drawn) returned FN deposition inh -1.3 and RAD52 inh 32.7.
For NC(COCc1ccccc1)c1csc(Nc2ccc(C(=O)c3ccccc3)cc2)n1 (stereo not drawn) the results were FN deposition inh -1.4, RAD52 inh 58.1*, CaV13 FRET inh -3.9, Glyco luc inh -1.4, RAD54 branch 3.7 and DNA binder FP inactive.
Screening Cn1c(N)c(C(=O)Nc2cccc(Cl)c2)c(=O)n(C)c1=O returned FN deposition inh -4.3, RAD52 inh -16.4, CaV13 FRET inh -2.8, Glyco luc inh 3.5 and RAD54 branch 6.6.
`COc1ccc(NC(=O)Nc2ccc3c(c2)C(=O)N([C@H](C)CO)C[C@H](C)[C@@H](CN(C)S(=O)(=O)c2c(C)noc2C)OCCCC[C@H](C)O3)cc1` gave RAD54 branch -7.8.
For CCOC(=O)c1c(CSc2ccc(CC)cc2)oc2ccc(O)c(CN(C)C)c12 the results were FN deposition inh 4.7, RAD52 inh 57.8*, CaV13 FRET inh -3.7, Glyco luc inh 6.4, RAD54 branch 29.6 and DNA binder FP inactive.
O=C(NC1CCC1)[C@@H]1[C@@H](CO)[C@@H]2Cn3c(ccc(-c4ccccc4F)c3=O)[C@@H]2N1Cc1ccccn1 was read as RAD52 inh -1.9.
CCOC(=O)c1c(C)[nH]c(-c2csc(C)n2)c1C was read as FN deposition inh -4.5, RAD52 inh -21.5, CaV13 FRET inh -1.0 and Glyco luc inh -0.2.
Screening Cc1noc(C)c1NC(=O)Nc1ccc2c(c1)C(=O)N([C@H](C)CO)C[C@@H](C)[C@@H](CN(C)S(C)(=O)=O)O2 returned RAD52 inh -4.3 and RAD54 branch -3.5.
`C=CCNc1nc(NCc2cccc(OC)c2)c2sc(-c3ccccc3)cc2n1` gave FN deposition inh 1.5, RAD52 inh 82.7*, CaV13 FRET inh -4.9, Glyco luc inh -11.0, RAD54 branch -2.8 and DNA binder FP inactive.
Screening CCCNC(=O)Nc1ccc2c(c1)C(=O)N(C)C[C@@H](OC)[C@@H](C)CN(C(=O)c1ccccc1F)[C@H](C)CO2 returned FN deposition inh 1.8.
Cc1nc2c3cc(F)ccc3n(Cc3ccccc3)c2s1 was read as RAD52 inh -8.8, CaV13 FRET inh -6.2, Glyco luc inh 12.1 and RAD54 branch -9.0.
For CC(=O)C1CCC2C3CC=C4CC(SC(=N)N)CCC4(C)C3CCC12C (stereo not drawn) the results were FN deposition inh -1.6, RAD52 inh 51.0*, CaV13 FRET inh -5.5, Glyco luc inh 3.7 and DNA binder FP inactive.
